Test results taken from publication PMC5995301 (International Journal of Nanomedicine, 2018).

Key:
In vitro drug release = type: physicochemical; conditions: basket 100 rpm
[1] = In vitro permeability across a Caco-2 cell monolayer; type: in vitro ADME; conditions: human
Procedure, shortened: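 Caco-2 monolayers were grown on Transwell inserts (0.4 μm pores, 1.12 cm2). Test compound was applied. Transported samples were filtered (0.45 μm PVDF), and drug in them was quantified by HPLC-UV. The apparent permeability coefficient was calculated from the transported amount.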

LLC tumor-bearing mice = test: In vivo tumor growth inhibition in LLC tumor-bearing mice; parameters: species or system C57BL/6 mice
Procedure, shortened: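 Female C57BL/6 mice (20–25 g) received 1×10^6 LLC cells in 100 μL PBS pH 7.4 subcutaneously in the flank. At 80–100 mm3, mice were randomised into groups of 10 (untreated, oral daily, or IV once-weekly 20 mg/kg PMX in water). Oral groups were fasted 4 h before and 2 h after dosing. Calipers measured tumors every 3 days for 21 days; volume = a2×b×0.52. Mean ± SD, n=10.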

[2] = test system: human lung carcinoma (A549) cells; test: In vitro cytotoxic effect; type: cell-based
Procedure, shortened: (§1)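 Cells were seeded at 5×10^3 cells/well and grown 24 h at 37°C. LLC cells were grown in DMEM with 10% FBS and A549 cells in RPMI with 10% FBS. Cells were exposed to serially diluted test compound at 0.01–10 μg/mL PMX-equivalent for 48 h. WST-8 (CCK-8) was added for 2 h and absorbance read at 450 nm. Viability is % of untreated cells; mean ± SD, n=6.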

[3] = In vivo pharmacokinetic study in rats; conditions: Sprague Dawley, rat, plasma, po, 20 mg/kg
LLC cells = test: In vitro wound-healing assay, LLC cells; type: cell-based; conditions: equivalent to 0.5 μg/mL (0.84 μM) PMX, 48 h
Procedure, shortened: (§2)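 Cells were plated at 3×10^4 cells/well on collagen-coated plates, LLC in DMEM and A549 in RPMI, each with 10% FBS. They were grown 48 h at 37°C to near-confluence. A wound maker scratched the monolayer, which was washed twice with PBS pH 7.4. Cells were then exposed to test compound at 0.01–10 μg/mL PMX-equivalent for 48 h at 37°C. Phase-contrast images every 12 h; automated edge-detection mask gave the area.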

[4] = test system: Lewis lung carcinoma (LLC) cells; test: In vitro cytotoxic effect; type: cell-based; conditions: 48 h, read-out: Cell viability
Procedure, shortened: as §1

A549 cells = test: In vitro wound-healing assay, A549 cells; type: cell-based, human; conditions: 48 h
Procedure, shortened: as §2

[5] = Parallel artificial membrane permeability assay; type: in vitro ADME; conditions: PAMPA, pH 6.8
Procedure, shortened: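 Donor wells held test compound diluted in PBS pH 6.8 to 200 μg/mL PMX-equivalent; acceptor wells held PBS pH 6.8. Plates were incubated 5 h at room temperature, then donor and acceptor were both sampled. Permeated PMX was quantified by HPLC at 254 nm.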

[6] = once-weekly IV 20 mg/kg PMX, 3 weeks

Nc1nc2[nH]cc(CCc3ccc(C(=O)N[C@@H](CCC(=O)O)C(=O)O)cc3)c2c(=O)[nH]1 [PMX, N-[4-[2-(2-amino-3,4-dihydro-4-oxo-7H-pyrrolo[2,3-d]pyrimidin-5-yl)-ethyl]-benzoyl]-L-glutamic acid]
Drug dissolved within 15 min (In vitro drug release; 0.1 N HCl pH 1.2, 37°C): More than 90%
Drug released within 15 min (In vitro drug release; phosphate buffer pH 6.8, 37°C): More than 90%
Papp at 5 h, 100 μg/mL [1]: 0.498 ± 0.096 ×10⁻⁶ cm/s
Reduction in tumor volume and mass vs control mice (LLC tumor-bearing mice; once-a-day oral 20 mg/kg PMX in water, 21 days): did not show significant reductions in the tumor volume and mass
Tumor volume lower than control group (LLC tumor-bearing mice; [6]): 49%
Tumor volume lower than oral PMX group (LLC tumor-bearing mice; [6]): 46%
viability at 8.37 µM ([2]; Homo sapiens, A549, 48 h, read-out: Cell viability): 52.2%
half-life [3]: 7.03 ± 1.61 h
Relative wound recovery (LLC cells): 57.5%±5.76%
viability at 0.08 µM [4]: < 80%
viability at 0.84 µM [4]: 45.4%
viability at 5 µg/mL [4]: 29.8%
Inhibition of cell proliferation/migration, fold higher than control cells (A549 cells; equivalent to 0.5 μg/mL (0.84 μM) PMX): 1.28 fold
Wound recovery rate (A549 cells; equivalent to 1 μg/mL (1.67 μM) PMX): 54.0%±5.09%
Papp at 5 h, 200 μg/mL [5]: 0.665 ± 0.207 ×10⁻⁶ cm/s

2-hydroxypropyl-beta-cyclodextrin [HP-beta-CD]
Cell viability after the addition of excipient alone ([2]; A549 cells, excipient alone, amount matching the same molar concentration of PMX): > 80%
